Assay: Toxicity liver stage against HepG2, at 10uM
Type: cell-based
Design: test concentration 10 uM, cell line HepG2-A16-CD81EGFP
Conditions: human, HepG2-A16-CD81EGFP cells; read-out: INHIBITION
Outline: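 Uninfected HepG2-A16-CD81EGFP cells, 3 × 10^3 per well, 1536-well, plated on prespotted compound at 10 μM final, parasite-free screening media added to match infected plates; puromycin 10 μM positive, DMSO 0.5% negative; run in parallel with 48 h PbLuc assay at 37 °C, 5% CO2; viability by CellTiter-Glo luminescence, normalized to controls.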

SMILES | cytotoxicity at 10 µM
Cn1ncc(N2CCOCC2)c(Cl)c1=O | -13.8%
COC(=O)[C@H]1CN(C(=O)NC(C)C)CCN1C(=O)CSC | -6.52%
CNC(=O)C(C)(C)N1CCC[C@H]1C(=O)NC1CCCC1 | -3.01%
COc1ccc2c(c1)nc1n2[C@@H](CNCc2nccs2)COC1 | -1.57%
CCNC(=O)N1C[C@@H]2OCC(=O)N(C)[C@@H]2C1 | 7.65%
CCNC(=O)N1CC[C@H]2CC(=O)N(C3CCCCC3)CC[C@H]2C1 | -1.08%
CCNC(=O)NC[C@H]1COCc2nc3cc(C)ccc3n21 | 3.72%
CN1C[C@@H](O)[C@]2(CCN(C(=O)c3ccccc3)C2)S1(=O)=O | 0.148%
O=c1cc(Cn2ccnc2)nc2n1CCCN(Cc1ccco1)C2 | 7.77%
CC(=O)NCC(=O)N1CCOC2(CCCN(c3ccc(C)nn3)C2)C1 (centres undefined) | 0.876%
CCO[C@@H]1CC[C@H]2[C@H]1OCCN2Cc1ccc(F)cc1 | 10.3%
CC(=O)N1CCC2(CC1)CC(NC(=O)N(C)C)c1cc(C)ccc12 (centres undefined) | 4.3%
CCC(=O)N1CCC2(CC1)CC(Oc1ccccc1)CO2 (centres undefined) | 7.69%
CC(C)NC(=O)c1cc2c(s1)CCN2C(=O)CN(C)C | 1.94%
Cc1cc(C(F)(F)F)nc(N2CCN3CCCC3C2)n1 (centres undefined) | 4.78%
Cc1cc(-c2cc3nc(C)c(C)c(NCC4COCCO4)n3n2)no1 (centres undefined) | 8.97%
Cc1ccnc(C2COCCN2C)n1 (centres undefined) | 3.59%
CCCc1cc(C(=O)NC(C)c2ccccc2)n(C)n1 (centres undefined) | -4.45%
CCc1noc(CCC(=O)N[C@@H]2CC[C@@H](n3ccnc3)[C@@H]2O)n1 | -15.5%
Cc1ccc2c(c1)C(=O)NCC1(CCN(C(=O)c3ccnn3C)CC1)O2 | -16.6%
O=c1[nH]c(N2CCCCC2)nc2c1CCN(Cc1cccnc1)C2 | -3.07%
CCCC(=O)N1CCN(Cc2cc(-c3ccncc3)nn2C)CC1 | -27.1%

SMILES | cytotoxicity at 10 µM
CS(=O)(=O)N1CCN(Cc2cccs2)CC(C(N)=O)C1 (centres undefined) | 18%
CN(C)CC1(O)CCN(S(=O)(=O)c2cccc(F)c2)C1 (centres undefined) | 2.36%
CN(C(=O)C1CCOCC1)[C@@H]1CCC[C@@H](N2CCCC2)[C@@H]1O | -6.22%
CCS(=O)(=O)CC(=O)Nc1ccc2oc(C3CC3)nc2c1 | -5.4%
CCn1nnnc1-c1cccc(NC(=O)CCc2cnn(C)c2)c1 | -6.19%
CS(=O)(=O)CCCNC(=O)Nc1sc2ccccc2c1Cl | 6.54%
Cc1ccc(C(=O)NC2CCCN(C)C2)c(=O)[nH]1 (centres undefined) | -6.96%
CC(C)Cc1noc(CN2CCCC(CNS(N)(=O)=O)C2)n1 (centres undefined) | -4.88%
CC(=O)NCc1ccc(C(=O)N2CCCc3c(F)ccc(C)c32)cc1 | -3.26%
COCCN(C)CC1CCCN1S(=O)(=O)c1cccc(F)c1F (centres undefined) | 4.93%
COc1c(C2CCCN2CC(=O)N(C)c2nccs2)c(C)nn1C (centres undefined) | 3.37%
Cn1ccc(C(=O)N2CCCC2c2ccc3c(c2)OCCO3)cc1=O (centres undefined) | 12.3%
Cc1cc(NCCC(=O)NC2CCCCC2)nc(-c2ccncc2)n1 | -5.37%
CCOC(C)C(=O)Nc1ccc2c(ccn2CC)c1 (centres undefined) | 0.877%
CCOC(C)c1nc(CN2CCN(c3ncc(C)cn3)CC2)cs1 (centres undefined) | -0.509%
CC(C)(C)N1CCN(C(=O)c2cccnc2-n2cncn2)CC1 | 4.22%
CCN1CCC(NC(=O)CN2CCCC(NS(C)(=O)=O)C2)CC1 (centres undefined) | 2.94%
CC(C)CNC(=O)CNC(=O)NC(c1nccs1)C1CC1 (centres undefined) | -6.66%
Cc1nc(C(=O)N(C)CC2CCCO2)nn1-c1ccccc1C(C)C (centres undefined) | -3.62%
CNC(=O)C1CCCCN1C(=O)c1n[nH]c(=O)c2ccccc12 (centres undefined) | 0.0666%
CCc1cc(NC(=O)C2CCCN(C(=O)c3ccncc3)C2)[nH]n1 (centres undefined) | -8.18%
COC(=O)Cc1cccc(NC(=O)Cc2cc(C)[nH]n2)c1 | -2.45%

SMILES | cytotoxicity at 10 µM
Oc1ncccc1-c1nc(-c2cccc(CN3CCOCC3)c2)no1 | -11.8%
O=C(Nc1nnn[nH]1)c1ccc(-n2cccc2)c(F)c1 | -1.63%
Cc1nn(CN(CC2CCOC2)C2CC2)c(=O)c2ccccc12 (centres undefined) | 4.77%
Cc1ccc(C)c(CN2CCOC(c3noc(C)n3)C2)c1 (centres undefined) | 5.12%
O=S(=O)(CC1CCCCO1)Nc1c(F)cccc1-n1cccn1 (centres undefined) | 3.44%
Cc1nn(C)c(C)c1NC(=O)CN1CCc2c(nc(C(C)C)n2C)C1 | -8.02%
O=C(c1ccsc1)N1CCC2(CC1)CCN(S(=O)(=O)C1CC1)CC2 | -109%
O=C(N[C@@H]1CN(Cc2ccco2)[C@@H]2CCCO[C@@H]21)c1cscn1 | -105%
CN1CCN(Cc2cnc3n2CCN(C(=O)c2cscn2)C3)CC1 | -78.2%
O=C1CC(c2ccncc2)C2(CCN(Cc3cccnc3)CC2)N1 (centres undefined) | 6.26%
CCS(=O)(=O)N1CCC2(CCC2NC(=O)c2ccn(C)c2)CC1 (centres undefined) | -2.11%
O=C(c1ccc[nH]1)N1C[C@H]2CN(Cc3cccc(F)c3)C(=O)[C@H]2C1 | 3.99%
Cc1cc(C)n(CCCN(C)c2cc(C3CC3)ncn2)n1 | -0.609%
CN1CCN(C[C@@H]2CN(C3Cc4ccccc4C3)C[C@@H]2CO)CC1 | 8.29%
CN(C)CCn1ccnc1C1CCN(C(=O)CCC(F)(F)F)CC1 | -0.734%
O=S(=O)(c1cccnc1)N1CCCCC1CCN1CCOCC1 (centres undefined) | -3.03%
CCC(C(=O)NCC1=CCN(C)CC1)c1ccccc1 (centres undefined) | -7.66%
CO[C@H]1CN(C(C)C)C[C@@H]1NC(=O)Nc1ccc2oc(C)cc2c1 | 0.0448%
COc1ccc(N2CCN(C(=O)CCc3n[nH]c(C)n3)CC2=O)cc1 | -0.524%
Cc1ccc(C(C(=O)O)N(C)CCN2CCOCC2)c(F)c1 (centres undefined) | 4.28%
O=C(NCc1csc(-c2cnccn2)n1)c1cnn2c1CCCC2 | 0.209%
O=C(O)CN(Cc1ccsc1)CC1CCCO1 (centres undefined) | -4.39%

SMILES | cytotoxicity at 10 µM
O=c1[nH]c(-c2ccccc2)nc2c1CCN(S(=O)(=O)N1CCCC1)C2 | 3.86%
CCc1ccc(CN(C)C(=O)c2ccc(CSc3nnc[nH]3)o2)nc1 | -2.19%
O=C(O)c1ccnc(-c2ccnc(NCCc3ccc(F)cc3)n2)c1 | 1.74%
CN(C)c1ccccc1C(=O)N1CCOC2(CNCCOC2)C1 (centres undefined) | -1.08%
COc1ccccc1-c1ccc(NCc2cn3c(n2)SCC3)nn1 | 8.62%
CC(C)c1nnc(NCc2cc3n(n2)CCN(C2CCCCC2)C3)s1 | -4.63%
Cc1ccccc1-n1cc(-c2ccnc(N[C@@H](CO)C(C)C)n2)cn1 | -3.39%
CN(C)C(=O)c1cccnc1-c1ccc2c(c1)OCCO2 | 5.73%
COc1ccc(/C=C/CN2CCN(c3nccnc3C)CC2)cc1 | -8.47%
O=C1NC[C@@]2(C(=O)O)CN(Cc3cccc(OC4CCCC4)c3)C[C@@H]12 | -2.34%
CCn1cc(-c2cc(C(F)(F)F)n(CCCN)n2)cn1 | -7.86%
Cc1nc(-c2ccccc2)sc1CNC1CCc2ncnn2C1 (centres undefined) | -4.07%
O=C(NCC1CCOC1)c1csc(-c2ccc(Cl)cc2)n1 (centres undefined) | -11.6%
O=C(Cc1ccc2c(c1)CCC2)NCCNc1cnccn1 | -0.037%
COCCN1CCC(CNC(=O)C2(c3ccc(F)cc3)CCC2)CC1 | -4.45%
CC1CN(CC(=O)Nc2ccncc2)CCN1Cc1nccn1C (centres undefined) | -13.7%
CCS(=O)(=O)N1CCC(NC(=O)c2cc(C)ccc2O)CC1 | -8.92%
Cn1cc(CC2CCN(C(=O)NCc3cccc(C#N)c3)C2)cn1 (centres undefined) | -12.3%
CCCc1noc(CN2CCN(CCO)CC2)n1 | -12.1%
Cc1cc(C(=O)N2CCCC(n3nc(C)cc3C)C2)on1 (centres undefined) | -7.69%
Cc1cc(CN2CCN(CCOc3cccc(C#N)c3)CC2)no1 | -11.6%
O=C(NCCN1CCc2ccccc2C1)c1scnc1Cl | -4.84%

SMILES | cytotoxicity at 10 µM
O=C(c1ccc(Br)o1)N1CCCCC1Cn1cccn1 (centres undefined) | -5.31%
CNS(=O)(=O)c1cccc(CNc2ccc(C(F)(F)F)nn2)c1 | -11.4%
CN1C(=O)CCC12CCC(NCc1ccsc1)CC2 (centres undefined) | 3.56%
CNC(=O)CN1CC[C@H]2CN(C(=O)c3cccc(C)c3)C[C@H]2C1 | -2.45%
COCCN1CCc2ncnc(-c3ccccc3)c2CC1 | 9.99%
C[C@H]1CN(c2ccccn2)C[C@@]12CCN(c1cccnc1)C2=O | -2.62%
Cc1ccsc1C(=O)N1CCc2ncc(CN3CCCC3)n2CC1 | -111%
O=C1N(CC2CCCC2)CCC12CCN(c1ncc(F)cn1)CC2 | 11.2%
Cc1nnc(N2CCCC3(CN(Cc4nccs4)CCO3)C2)o1 (centres undefined) | 2.08%
COc1ccc(CN2CCC3(CCN(c4cccnc4)C3=O)C2)cc1 (centres undefined) | 5.16%
CN(C)c1ncc(-c2cccc(F)c2)c(C2CNCCO2)n1 (centres undefined) | -29.9%
Cc1oncc1C(=O)N1CC[C@@H]2[C@@H]1CC(=O)N2Cc1cccnc1 | 5.44%
O=C1COC2(CCN(CC3CCC3)CC2)CN1c1cncnc1 | -1.11%
CN(C)C[C@H]1C[C@@H]2CN(Cc3ccoc3)C[C@@H]2O1 | 4.85%
CCN1CCC2(CC1)CC(COC)N(Cc1csc(C)n1)C2 (centres undefined) | 6.68%
COCCN1C[C@@H](C)[C@@]2(COCCN(C(=O)c3cnc(C)cn3)C2)C1 | -0.665%
CCN1Cc2nccn2CC(COCc2csc(C)n2)C1 (centres undefined) | 3.86%
COCC1CC2(CCN(Cc3ccccn3)CC2)CN1c1ncccn1 (centres undefined) | 14.4%
Cc1nc(CO[C@@H]2CC[C@H]3[C@H]2OCCN3Cc2cccnc2)cs1 | -1.43%
COCCN(C)CC(=O)N1C[C@@H]2CC[C@H]1CN(C(=O)c1ccncc1)C2 | -0.908%
O=C1NCC2(CCC(C(=O)N3CCCC(O)C3)CC2)Oc2ccccc21 (centres undefined) | -24.1%

From ChEMBL document CHEMBL4513216, “Probing the Open Global Health Chemical Diversity Library for Multistage-Active Starting Points for Next-Generation Antimalarials” (ACS Infect Dis, 2020)
